Tests used:
Format in all cases: functional, organism-based
Homo sapiens [1] = organism: Homo sapiens; test: Compound was tested for the inhibitory activity against human platelet aggregation by U46,619 (0.3 uM) + Aspirin (ASA, 1 mM).
Procedure, shortened: (§1)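 Human platelet-rich plasma, count adjusted to 3 × 10^8/mL. Turbidometric (Born) aggregometry. Inhibitor added 1 min before inducer, which was used at the minimum level giving maximal aggregation. IC50 taken from change in light-transmittance amplitude after 6 min for ADP (secondary aggregation only) and 4 min for AA and U46619. U46619 samples contained aspirin 1 mM. Mean ± SEM, three to nine donors.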

Homo sapiens [2] = organism: Homo sapiens; test: Compound was tested for the inhibitory activity against serotonin secretion by arachidonic acid (AA (0.1-1 mM)).; details: in the assay text read “AA (0.2-1 mM)” for “AA (0.1-1 mM)”
Procedure, shortened: (§2)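 Human platelet-rich plasma (3 × 10^8/mL) prelabeled with [14C]serotonin. Inhibitor added 1 min before the inducer: ADP 1–5 μM, AA 0.2–1 mM, or U46619 0.3 μM with aspirin 1 mM. Dense-granule secretion measured as release of radioactivity. Mean IC50 ± SEM, three to nine donors.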

Homo sapiens [3] = organism: Homo sapiens; test: Compound was tested for the inhibitory activity against serotonin secretion by U-46,619 (0.3 uM) + Aspirin (ASA, 1 mM).; procedure, shortened: as §2
Homo sapiens [4] = organism: Homo sapiens; test: Compound was tested for the inhibitory activity against human platelet aggregation by adenosine -Diphosphate (ADP (1-5 uM)); procedure, shortened: as §1
Homo sapiens [5] = organism: Homo sapiens; test: Compound was tested for the inhibitory activity against human platelet aggregation by arachidonic acid (AA (0.1-1 mM)).; details: in the assay text read “AA (0.2-1 mM)” for “AA (0.1-1 mM)”; procedure, shortened: as §1
Homo sapiens [6] = organism: Homo sapiens; test: Compound was tested for the inhibitory activity against serotonin secretion by adenosine -Diphosphate (ADP (1-5 uM)).; procedure, shortened: as §2
Homo sapiens [7] = organism: Homo sapiens; test: Compound was tested for the inhibitory activity against serotonin secretion by adenosine -Diphosphate (ADP (1-5 uM)); procedure, shortened: as §2

IC50 (Homo sapiens [1]) [µM]	IC50 (Homo sapiens [2]) [µM]	IC50 (Homo sapiens [3]) [µM]	IC50 (Homo sapiens [4]) [µM]	IC50 (Homo sapiens [5]) [µM]	IC50 (Homo sapiens [6]) [µM]	IC50 (Homo sapiens [7]) [µM]	SMILES
1480	1010	1440	533	851	419		O=C(O)C1Cc2cc(Cl)ccc2O1 (stereo not given)
1510	814	2380	363	739		466	O=c1c(O)c(O)oc2ccc(Cl)cc12
> 4000	> 3430			> 3070			CC(C)(Oc1ccc(Cl)cc1)C(=O)O [CLOFIBRIC ACID]

— ChEMBL document CHEMBL1123261, “Comparative antiaggregatory activity in human platelets of a benzopyranone aci-reductone, clofibric acid, and a 2,3-dihydrobenzofuran analogue” (J Med Chem, 1986)
